TbMetRS inhib = Trypanosoma brucei MetRS inhibition; purified T. brucei MetRS, ATP depletion, Kinase-Glo luminescence; inhibition, % at 11.9 µM; actives 0.4% (n = 360,000); AID 624268;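 active = inhibition above a per-plate cutoff of the control wells' mean inhibition plus 3 SD, cut at about 5.5% in these data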;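 note: 0% = DMSO wells median and 100% = median of wells with control inhibitor compound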
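Material – parasite MetRS enzyme · Medium – HEPES-MgCl2-KCl buffer plus DTT, spermine, BSA, pyrophosphatase · Reagent – ATP, methionine and E. coli bulk tRNA substrates · Times – 15 min enzyme-compound preincubation, 2 h reaction, 10 min detection, 25 °C · Measured by – luminescence of leftover ATP · Evaluation – percent inhibition relative to median high and low control wells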
A3G deaminase = APOBEC3G (human) deaminase inhibition. Q9HC16. recombinant A3G, ssDNA deamination FAM/TAMRA fluorescence. inhibition, % at 20 µM. actives 0.28% (n = 330,000). AID 493012;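 active = inhibition of at least 40% at 20 µM, with no more than 30% in the related APOBEC3A deaminase screen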;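 note: plate controls were DMSO wells with A3G for no effect and wells lacking A3G enzyme for full effect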
PHOSPHO1 block = inhibitors of human PHOSPHO1 phosphatase | actives 1.1% (n = 290,000) | AID 1565 | recombinant PHOSPHO1, absorbance phosphatase assay | Q8TCT1 | inhibition, % at 13.3 µM; in the data active = inhibition above about 60%
A3A deaminase = inhibitors of human APOBEC3A DNA deaminase | AID 493011 | actives 0.41% (n = 330,000) | P31941 | recombinant A3A, FAM/TAMRA ssDNA deamination fluorescence | inhibition, % at 20 µM;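 active = at least 40% inhibition at 20 µM here, with at most 30% in a related deaminase screen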;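 note: plate controls were A3A with DMSO for no effect and wells lacking A3A enzyme for full effect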
p-CIP stab down = lowers stability of the mouse p/CIP coactivator protein; F442A p/CIP-EGFP cells, EGFP fluorescence, 16 h; decrease of EGFP signal, % at 10 µM; Q05BA5; AID 1984; actives 0.01% (n = 290,000);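 active = EGFP signal decrease of at least 30% at 10 µM or well 3 SD below plate mean, unless failing retest; inactive = the rest, including hits failing retest or dose response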
Target sequence (Q05BA5 1-1403): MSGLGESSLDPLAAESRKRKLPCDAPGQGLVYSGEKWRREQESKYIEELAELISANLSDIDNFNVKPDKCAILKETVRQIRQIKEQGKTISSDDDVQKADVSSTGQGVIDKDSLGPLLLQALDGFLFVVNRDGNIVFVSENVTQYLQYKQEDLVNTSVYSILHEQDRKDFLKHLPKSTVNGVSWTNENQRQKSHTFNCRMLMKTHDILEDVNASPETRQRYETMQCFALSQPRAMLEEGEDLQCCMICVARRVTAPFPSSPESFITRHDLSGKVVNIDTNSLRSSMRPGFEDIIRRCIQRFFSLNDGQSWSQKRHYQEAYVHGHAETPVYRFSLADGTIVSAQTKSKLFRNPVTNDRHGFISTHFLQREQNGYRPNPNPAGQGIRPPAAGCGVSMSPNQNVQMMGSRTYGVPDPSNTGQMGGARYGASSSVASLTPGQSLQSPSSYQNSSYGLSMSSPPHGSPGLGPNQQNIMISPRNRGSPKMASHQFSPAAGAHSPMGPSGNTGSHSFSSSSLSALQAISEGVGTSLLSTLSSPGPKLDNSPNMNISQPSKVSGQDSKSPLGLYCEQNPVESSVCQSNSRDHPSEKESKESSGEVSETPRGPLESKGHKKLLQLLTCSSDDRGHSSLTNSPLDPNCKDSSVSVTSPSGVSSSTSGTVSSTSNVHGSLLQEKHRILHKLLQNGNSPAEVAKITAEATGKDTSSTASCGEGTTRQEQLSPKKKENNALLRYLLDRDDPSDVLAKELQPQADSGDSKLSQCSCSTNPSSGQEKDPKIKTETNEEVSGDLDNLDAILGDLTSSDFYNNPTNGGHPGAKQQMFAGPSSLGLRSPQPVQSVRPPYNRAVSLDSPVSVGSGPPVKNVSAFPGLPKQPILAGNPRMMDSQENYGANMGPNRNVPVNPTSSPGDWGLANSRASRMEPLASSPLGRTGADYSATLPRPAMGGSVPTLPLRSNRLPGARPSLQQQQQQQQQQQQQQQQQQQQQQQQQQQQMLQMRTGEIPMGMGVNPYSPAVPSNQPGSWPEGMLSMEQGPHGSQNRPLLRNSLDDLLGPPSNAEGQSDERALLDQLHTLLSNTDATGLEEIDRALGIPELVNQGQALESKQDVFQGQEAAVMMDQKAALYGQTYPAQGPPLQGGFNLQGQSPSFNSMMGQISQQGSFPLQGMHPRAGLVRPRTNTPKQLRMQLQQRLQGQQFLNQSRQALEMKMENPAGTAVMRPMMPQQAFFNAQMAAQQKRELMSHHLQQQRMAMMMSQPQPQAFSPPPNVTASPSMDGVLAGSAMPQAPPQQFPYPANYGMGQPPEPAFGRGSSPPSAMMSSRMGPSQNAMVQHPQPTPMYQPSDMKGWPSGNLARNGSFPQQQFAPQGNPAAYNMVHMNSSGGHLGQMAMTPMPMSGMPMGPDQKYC
APOBEC3G confirm = APOBEC3G (human) deaminase inhibition, confirmed. shares compounds with A3G deaminase. recombinant A3G ssDNA deaminase, UDG/FAM-TAMRA fluorescence. inhibition, % at 20 µM. actives 72% (n = 890);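 active = inhibition reaching a set limit in any replicate at 20 µM, the limit being 80% of the first screen's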
UDG ctr A3G = E. coli UDG inhibition in APOBEC3G counter-screen. shares compounds with A3G deaminase. UDG counterscreen, FAM/TAMRA oligo fluorescence. 710 tested, under 10 active. inhibition, % at 20 µM;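 active = compounds giving 40% or more inhibition at 20 µM in any one of the three replicates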;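 note: plate controls were DMSO wells with UDG and oligo for no effect and DMSO wells lacking both for full effect; inhibitors lower the FAM signal released by uracil excision and alkaline cleavage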
Numbers without * were called inactive; / = not tested or not shown. Hits are enriched below; roughly 1.8% of the tested compounds scored in any of these assays.

SMILES	TbMetRS inhib	A3G deaminase	PHOSPHO1 block	A3A deaminase	p-CIP stab down	APOBEC3G confirm	UDG ctr A3G
Cn1c(SCC(=O)Nc2ccc3nc(SCC(=O)NC4CC4)sc3c2)nnc1-c1ccccc1	0.9	-4.1	-4.5	-5.3	-1.2	/	/
Cc1ccc2[nH]c3ccccc3c(=O)c2c1	2.1	-5.0	31.3	-5.7	-9.4	/	/
CCOc1ccc2[nH]c(C)c(CN3CCOCC3)c(=O)c2c1	-0.4	-5.2	-33.3	0.0	1.6	/	/
CCOC(=O)C1(Cc2cccc(Cl)c2)CCCN(C(=O)c2cc(C)on2)C1 (stereo not given)	0.0	-3.7	17.8	0.6	-3.2	/	/
Cc1n[nH]c(=S)n1/N=C/c1ccc(-c2ccccc2[N+](=O)[O-])o1	-1.5	45.3*	7.8	-5.0	-12.0	67.9*	-6.0
CCOc1ccccc1CN(Cc1ccco1)S(=O)(=O)c1ccc(-n2cnnn2)c(OC)c1	-0.6	/	6.3	/	-15.4	/	/
CCOC(=O)C1=C(C)N(c2ccc(C)cc2)C(=O)/C1=C\c1ccc(O)c(OC)c1	-0.8	76.6*	11.9	1.7	-3.6	5.7	/
CC1(C)Cc2nc(N)c(C(=O)NCCO)cc2CO1	0.0	1.9	-16.3	2.2	-17.3	/	/
COc1cccc(/C=C/C(=O)OCC(=O)c2ccc(Br)cc2)c1	-0.1	/	/	/	/	/	/
CC1(CO)CCCC1NCCNC1CCCC1(C)CO (stereo not given)	-0.9	/	/	/	/	/	/
C=C(C)C(=O)Nc1cccc(C2=NOC3(C2)C[C@H](C(N)=O)N(C(=O)CC)C3)c1 (stereo not given in full)	1.2	87.7*	26.5	8.9	-12.3	92.2*	/
C=CCn1c(-c2csc3ccccc23)n[nH]c1=S	-0.7	43.0*	102.0*	7.2	-6.3	30.6	/
CCn1c(-c2cccc(Cl)c2)n[nH]c1=S	-0.1	46.8*	94.9*	-4.7	-1.4	77.2*	-3.2
Cc1cccc(COC[C@H](Cc2ccccc2)N2CCN(C(=O)c3cc(Cl)cc(Cl)c3)CCC2=O)c1	-2.0	/	/	/	/	/	/
Cc1ccc(-c2n[nH]c(=S)n2/N=C\c2ccco2)cc1	-0.6	42.4*	24.3	-3.4	-5.7	75.6*	5.6
COc1cccc(NC(=O)CN(C)CC(=O)Nc2cccc(C(F)(F)F)c2)c1	-1.2	-5.0	25.7	2.7	-2.4	/	/
Cc1ccc(S(=O)(=O)N2CCOCC2)cc1NC(=O)CSc1ccc(Cl)cc1	-0.2	-8.4	/	-2.0	/	/	/
COc1cccc(C(=O)NCC(=O)N/N=C/c2c(C)[nH]c3ccccc23)c1	0.5	44.0*	-11.4	5.0	-8.0	0.1	/
S=c1[nH]nc(-c2ccco2)n1/N=C/c1ccccc1Cl	-0.1	44.7*	37.5	-5.0	-15.3	37.3*	3.2
COCCCn1c(-c2ccc(Cl)cc2)n[nH]c1=S	-1.2	49.2*	97.6*	-1.2	-5.6	58.0*	-5.2
COc1cc(C(C(=O)NC(C)(C)C)N(Cc2ccccc2)C(=O)c2cnccn2)cc(OC)c1OC (stereo not given)	0.0	-6.5	-24.9	-3.1	1.6	/	/
O=[N+]([O-])c1ccc(Cl)c(/C=N/n2c(-c3ccncc3)n[nH]c2=S)c1	-0.3	48.0*	-83.3	0.1	-15.3	57.2*	-5.9
Cc1c(Cl)c(-c2n[nH]c(=S)n2-c2ccccc2)nn1C	1.1	29.3	-20.6	-2.1	-13.7	/	/
COc1ccc(Cl)cc1NC(=O)NC1CCCCC1	-0.4	46.1*	6.1	18.9	-6.3	27.3*	4.6
CCOC(=O)N1CCC(n2c(SCC(=O)NCCC3=CCCCC3)nc3ccccc3c2=O)CC1	-0.9	-5.5	15.9	-1.5	1.0	/	/
SMILES	TbMetRS inhib	A3G deaminase	PHOSPHO1 block	A3A deaminase	p-CIP stab down	APOBEC3G confirm	UDG ctr A3G
Cc1[nH]n(-c2ccccc2)c(=S)c1C=NCCCN=Cc1c(C)[nH]n(-c2ccccc2)c1=S	-0.1	61.9*	32.6	5.2	7.3	53.6*	-3.0
COc1ccc(NC(=O)CN(C)C(=O)c2cccc(S(=O)(=O)Nc3ccc(OC)cc3)c2)cc1	-0.6	49.2*	/	-2.2	/	-12.9	-0.6
Cc1cc(OCc2cc(C(=O)NCCN3CCCCC3CO)no2)cc(C)c1Cl (stereo not given)	-0.5	-8.1	47.6	-2.8	-3.4	/	/
Oc1ccc(/C=N/n2c(COc3ccccc3)n[nH]c2=S)cc1O	0.0	43.0*	18.7	-8.4	-2.7	77.3*	-2.2
CCOC(=O)C1=C(C)NC2=C(C(=O)CC(C)(C)C2)C1c1cccc(C)n1 (stereo not given)	0.2	0.6	31.9	-3.5	-4.2	/	/
O=S(=O)(Nc1ccc(Cl)cc1)c1ccc(N2CCOCC2)c(NC(=S)NC2CC2)c1	-0.5	46.0*	-6.7	1.0	-4.1	31.7*	2.0
COc1ccc(Nc2nnc(SCC(=O)Nc3ccc4[nH]c(=O)[nH]c4c3)s2)cc1	-0.5	-8.6	6.6	0.3	-14.4	/	/
O=Nc1ccc(NOC(=O)c2ccccc2Br)cc1	0.0	-2.2	-6.2	0.8	4.2	/	/
CCSc1nnc2n1C(C)(C)Cc1ccccc1-2	-0.3	-1.4	34.9	-3.1	4.0	/	/
O=C(Nc1cccc(F)c1)C1CCN(C(=O)N2CCOc3ccccc32)CC1	-0.1	-2.7	30.6	-1.1	-7.4	/	/
Clc1ccccc1-c1nnc2sc(CCc3ccccc3)nn12	-0.4	63.5*	63.2*	2.1	-3.0	50.9*	-2.0
COc1ccccc1NS(=O)(=O)c1cccc(NC(=O)c2ccc3ccccc3n2)c1	0.3	-0.1	-11.7	1.1	-19.4	/	/
O=C(CCCSc1ccc(Cl)cc1)Nc1cc(S(=O)(=O)N2CCOCC2)ccc1O	-0.1	50.8*	/	-3.1	/	73.0*	1.2
CCOC(=O)CCSc1n[nH]c(=S)s1	0.4	23.2	57.4	0.0	-15.5	/	/
Nc1cc(S(=O)(=O)Nc2ccc(Cl)cc2)ccc1N1CCOCC1	-0.8	45.7*	-2.6	2.4	-1.4	16.8*	-3.9
COc1ccc(Cl)cc1N(CC(=O)NCCSc1ccccn1)S(=O)(=O)c1ccccc1	-0.5	-7.5	-13.9	-1.5	-9.0	/	/
Cc1cccc(NC(=S)NNC(=O)c2csc3c2CCC(C)C3)c1 (stereo not given)	-0.7	0.3	30.7	-1.5	0.4	/	/
S=c1[nH]nc(-c2ccc(Cl)cc2)n1CCCN1CCOCC1	-0.7	-2.5	-23.2	3.4	-10.4	/	/

Source: PubChem
